Test results as given in PMC6081960 (Bioorganic & medicinal chemistry letters, 2018).

Experiments:
NALM16 cells = assay: St. Jude cancer cell line panel, NALM16; assay type: cell-based, human; settings: ALL cell line; confidence intervals in parentheses; NA: not active
How it was run: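 Human ALL line NALM16, derived from the peripheral blood of a child at relapse in 1977. Carries a near-haploid karyotype. Tested in a St. Jude screening panel alongside three other ALL lines, one lymphoma line and mouse choroid plexus carcinoma CPC300 cells.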

RAJI cells = assay: St. Jude cancer cell line panel, RAJI; assay type: cell-based; settings: Burkitt's lymphoma; confidence intervals in parentheses; NA: not active
How it was run: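 RAJI Burkitt's lymphoma cells, FAB L3 subtype, served as the panel's single lymphoma line. Screened together with four ALL lines and mouse CPC300 choroid plexus carcinoma cells at St. Jude.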

REH cells = assay: St. Jude cancer cell line panel, REH; assay type: cell-based, human; settings: precursor B-cell ALL; confidence intervals in parentheses; NA: not active
How it was run: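 REH: patient-derived precursor B-cell ALL line that expresses only wild-type MLL and wild-type AF4. Screened in a St. Jude panel with other ALL lines, a lymphoma line and mouse CPC300 cells.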

CSc1ccc(/C=C2/C(C)=C(CC(=O)NCCN(C)C)c3cc(F)ccc32)cc1 [SSA, sulindac sulfide amide]
no activity: EC50 NALM16 (NALM16 cells) | EC50 RAJI (RAJI cells) | EC50 REH (REH cells)
